The target of experiment [1] is Delta-type opioid receptor (Mus musculus, UniProt P32300). Briefly: Inhibitory concentration against delta opioid receptor of electrically induced smooth muscle contraction of mouse vas deferens. The format is functional.
Experiment [2] concerns the target Delta-type opioid receptor (Rattus norvegicus, UniProt P33533). Briefly: Binding affinity towards delta opioid receptor was determined in rat brain using [H]-[p-Cl-Phe4]-DPDPE as radioligand. The format is tissue-based. In a few lines: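 Rat brain membranes washed in 50 mM Tris-HCl pH 7.4, preincubated 30 min at 25 °C to strip endogenous peptides. Buffer contains BSA, bestatin, bacitracin, captopril and toluenesulfonyl fluoride. Incubation 3 h at 25 °C. Nonspecific binding with 10 μM naltrexone. Filtration, scintillation counting, nonlinear least-squares fit, n ≥ 6.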

The test system of experiment [3] is Opioid receptors; mu & delta. Briefly: Selectivity ratio (mu/delta) of the compound. The class given is protein assay.
The nature of experiment [4]: Selectivity ratio (GPI/MVD) of the compound. The format is functional. Put shortly:
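IC50 ratio GPI/MVD. GPI: guinea pig ileum strips, 1-g tension, 0.4-ms pulses. MVD: male ICR mouse vas deferens (25–40 g), Mg-free Krebs, 0.5-g tension, 2.0-ms pulses. Both tissues at 37 °C, 0.1 Hz, cumulative doses with 3 min contact. Hill-equation fit, ≥4 tissues each.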

Experiment [5] has as its target Mu-type opioid receptor (Rattus norvegicus, UniProt P33535). As to the kind of experiment: Binding affinity towards mu opioid receptor was determined in rat brain using [3H]CTOP as radioligand. The class given is tissue-based. Put shortly:
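Rat brain membranes washed in 50 mM Tris-HCl pH 7.4, preincubated 30 min at 25 °C. Competition against 0.5 nM [3H]CTOP, 10 analog concentrations over an 800-fold range, in peptidase-inhibitor buffer with BSA. Incubation 3 h at 25 °C. Nonspecific binding defined by 10 μM naltrexone. Bound ligand filtered and counted; IC50 by nonlinear least-squares regression, at least three runs in duplicate.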

For experiment [6], the target named is Mu-type opioid receptor (Cavia porcellus, UniProt P97266). Briefly: Inhibitory concentration against electrically evoked contractions of guinea pig ileum longitudinal muscle-myenteric plexus. The format is functional, tissue-based. In a few lines:
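Longitudinal muscle-myenteric plexus strips from male Hartley guinea pigs (250–500 g) in oxygenated Krebs bicarbonate at 37 °C, 1-g tension. Transmural stimulation at 0.1 Hz, 0.4-ms pulses, supramaximal voltage. Cumulative agonist doses with 3 min contact each. Inhibition is relative to contraction height over the preceding 1 min.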

Where a SMILES comes first, the peptide text is derived from it. Bridges are numbered along the chain shown (N, C = ends). [ ]: non-standard residue; d: D form. dPen = CC(C)(S)[C@@H](N)C(=O)O

Chain of Delta-type opioid receptor (Rattus norvegicus, UniProt P33533) (P33533 whole entry): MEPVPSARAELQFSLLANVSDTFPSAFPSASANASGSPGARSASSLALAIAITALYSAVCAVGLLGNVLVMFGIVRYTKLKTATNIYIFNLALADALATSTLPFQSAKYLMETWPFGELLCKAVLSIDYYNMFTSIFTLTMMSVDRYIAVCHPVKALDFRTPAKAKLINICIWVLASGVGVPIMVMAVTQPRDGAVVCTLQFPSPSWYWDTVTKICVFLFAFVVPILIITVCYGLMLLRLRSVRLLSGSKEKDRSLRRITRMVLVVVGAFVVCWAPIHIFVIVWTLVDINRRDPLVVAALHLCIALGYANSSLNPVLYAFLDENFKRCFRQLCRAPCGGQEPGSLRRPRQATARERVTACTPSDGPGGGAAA
Chain of Mu-type opioid receptor (Cavia porcellus, UniProt P97266) (P97266 whole entry): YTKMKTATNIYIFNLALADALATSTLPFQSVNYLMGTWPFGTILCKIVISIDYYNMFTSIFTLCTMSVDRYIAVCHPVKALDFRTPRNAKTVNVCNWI
Chain of Mu-type opioid receptor (Rattus norvegicus, UniProt P33535) (P33535 whole entry): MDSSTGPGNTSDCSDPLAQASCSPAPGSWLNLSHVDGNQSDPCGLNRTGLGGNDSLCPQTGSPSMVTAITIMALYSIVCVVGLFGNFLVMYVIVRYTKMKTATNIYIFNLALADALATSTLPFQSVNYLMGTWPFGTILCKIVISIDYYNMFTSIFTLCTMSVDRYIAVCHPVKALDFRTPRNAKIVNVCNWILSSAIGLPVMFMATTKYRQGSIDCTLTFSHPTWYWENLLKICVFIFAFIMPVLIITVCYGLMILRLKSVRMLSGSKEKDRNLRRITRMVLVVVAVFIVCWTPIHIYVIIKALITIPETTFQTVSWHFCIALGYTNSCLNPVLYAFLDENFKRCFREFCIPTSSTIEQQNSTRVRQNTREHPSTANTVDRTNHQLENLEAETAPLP
Chain of Delta-type opioid receptor (Mus musculus, UniProt P32300) (P32300 whole entry): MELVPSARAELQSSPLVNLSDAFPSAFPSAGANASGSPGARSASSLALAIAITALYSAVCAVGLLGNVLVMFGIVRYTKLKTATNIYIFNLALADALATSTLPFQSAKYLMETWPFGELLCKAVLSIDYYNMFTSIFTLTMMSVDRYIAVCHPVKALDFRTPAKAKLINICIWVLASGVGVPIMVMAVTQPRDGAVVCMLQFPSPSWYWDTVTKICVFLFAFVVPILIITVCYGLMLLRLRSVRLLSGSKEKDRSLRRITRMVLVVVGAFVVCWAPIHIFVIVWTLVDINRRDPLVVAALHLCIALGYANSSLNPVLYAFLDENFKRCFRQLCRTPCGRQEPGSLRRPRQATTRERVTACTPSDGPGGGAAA

What is called IC50 is the point on the concentration scale where inhibition reaches its midpoint. A high value points to weaker potency in that assay. In the case of `CC1(C)SSC[C@@H](C(=O)N[C@@H](Cc2ccccc2)C(=O)O)NC(=O)[C@H](Cc2ccc(F)cc2)NC(=O)CNC(=O)[C@@H]1NC(=O)[C@@H](N)Cc1ccc(O)cc1`, the IC50 in experiment [1] was 0.028 nM; in experiment [2], 0.71 nM; on Mu-type opioid receptor [5], 110 nM; against Mu-type opioid receptor [6] it was 32 nM. For the same compound, the values for the Selectivity in experiment [3] and in experiment [4] were 160 and 1100, respectively.

Consider `CC1(C)SSC[C@@H](C(=O)N[C@@H](Cc2ccccc2)C(=O)O)NC(=O)[C@H](Cc2ccccc2)NC(=O)CNC(=O)[C@@H]1NC(=O)[C@@H](N)Cc1ccc(O)cc1` (H-Y[dPen]GFCF-OH; disulfide 2-5), for which the IC50 in experiment [1] was found to be 0.016 nM; in experiment [2] it was 1.4 nM; on Mu-type opioid receptor [5], 280 nM; on Mu-type opioid receptor [6] it was 82.7 nM. Moreover, the results for the Selectivity in experiment [3] and in experiment [4] were 200 and 5100, respectively.

Regarding `CC1(C)SSC[C@@H](C(=O)N[C@@H](Cc2ccccc2)C(=O)O)NC(=O)[C@H](Cc2ccc(I)cc2)NC(=O)CNC(=O)[C@@H]1NC(=O)[C@@H](N)Cc1ccc(O)cc1`, the IC50 was determined as 0.3 nM in experiment [1], 1.2 nM in experiment [2], 1600 nM at Mu-type opioid receptor [5] and 640 nM at Mu-type opioid receptor [6]. Moreover, the Selectivity was 1300 in experiment [3] and 2100 in experiment [4].

Turning to `CC1(C)SSC[C@@H](C(=O)N[C@@H](Cc2ccccc2)C(=O)O)NC(=O)[C@H](Cc2ccc(Br)cc2)NC(=O)CNC(=O)[C@@H]1NC(=O)[C@@H](N)Cc1ccc(O)cc1`, the IC50 in experiment [1] was 0.028 nM; in experiment [2], 1 nM; on Mu-type opioid receptor [5], 530 nM; against Mu-type opioid receptor [6], 120 nM. For the same compound, the values for the Selectivity in experiment [3] and in experiment [4] were 530 and 4300, respectively.

Regarding `CC1(C)SSC[C@@H](C(=O)N[C@@H](Cc2ccccc2)C(=O)O)NC(=O)[C@H](Cc2ccc(Cl)cc2)NC(=O)CNC(=O)[C@@H]1NC(=O)[C@@H](N)Cc1ccc(O)cc1`, the IC50 in experiment [1] was determined as 0.076 nM; in experiment [2], 0.51 nM; at Mu-type opioid receptor [5] it was 83 nM; against Mu-type opioid receptor [6], 36 nM. Besides, the results for the Selectivity in experiment [3] and in experiment [4] were 160 and 470, respectively.

At Mu-type opioid receptor [6], `CC(C)[C@H](NC(=O)[C@H](CC(=O)O)NC(=O)[C@H](Cc1ccccc1)NC(=O)[C@@H](C)NC(=O)[C@@H](N)Cc1ccc(O)cc1)C(=O)N[C@H](C(=O)NCC(N)=O)C(C)C` [DELTORPHIN C] displayed an IC50 of over 1500 nM.
